FGF22 binding – binders of recombinant human FGF22 by thermal shift | Q9HCT0 | SYPRO orange fluorescence; percent of sucrose octasulfate shift, DMSO zero | activity (Tm shift, normalised), % at 9.99 µM | 340,000 tested, 1.5% active | AID 651658;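 active = mean Tm shift, scaled 0 neutral to 100 positive control, at about 1.3% or above, every replicate too, limit read from the data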
Target sequence (Q9HCT0 whole entry, looked up): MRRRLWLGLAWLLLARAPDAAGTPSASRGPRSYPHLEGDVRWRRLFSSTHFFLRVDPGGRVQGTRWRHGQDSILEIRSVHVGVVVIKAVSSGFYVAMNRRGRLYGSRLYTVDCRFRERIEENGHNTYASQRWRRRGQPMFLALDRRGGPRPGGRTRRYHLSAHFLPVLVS
HCV NS3 hel inh – HCV NS3 helicase inhibition. 290,000 tested, 0.56% active. NS3 helicase DNA unwinding, Cy5 molecular beacon fluorescence. inhibition, % at 10.9 µM;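 active = inhibition above the mean of all tested compounds plus 3 SD, set per campaign, cut at about 35% in these data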;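 note: 0% = DMSO wells and 100% = thioflavine S control wells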
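Compound dosing – single dose, 10.9 µM nominal final, DMSO 0.8% final · System – NS3 helicase fragment of HCV · Buffer or medium – MOPS pH 6.5, MgCl2, DTT, Tween20, BSA · Signal – Cy5 beacon fluorescence read at start and 1 h · Also added – annealed dual-labelled DNA beacon duplex, ATP-started · Schedule – 1 h at 25 °C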
ZTA DNA inh – blocks Epstein-Barr virus ZTA, an EBNA-1 counter-screen | 320,000 tested, 0.15% active | AID 2234 | ZTA-DNA binding, fluorescence polarization | inhibition, % at 11 µM | P03206; in the data active = inhibition above about 33%
Target sequence (P03206 whole entry, looked up): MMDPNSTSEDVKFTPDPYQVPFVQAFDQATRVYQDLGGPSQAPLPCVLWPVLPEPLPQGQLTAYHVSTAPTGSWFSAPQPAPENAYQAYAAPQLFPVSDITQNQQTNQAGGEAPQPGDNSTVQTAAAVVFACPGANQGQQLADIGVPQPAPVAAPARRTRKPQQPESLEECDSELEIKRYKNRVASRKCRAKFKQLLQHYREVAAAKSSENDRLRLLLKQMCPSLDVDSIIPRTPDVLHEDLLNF
EBNA-1 inhibitor – blocks EBNA-1 binding to DNA; EBNA-1 DNA binding, fluorescence polarization; 300,000 tested, 0.34% active; inhibition, % at 14.8 µM; in the data active = inhibition above about 28%
DNA FID counter-1 – counter-screen for HCV NS3 helicase inhibitors: DNA intercalator displacement | DNA fluorescent intercalator displacement, fluorescence | inhibition, % at 7.9 µM | 290,000 tested, 0.17% active;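 note: 0% = vehicle and 100% = reference compound; higher means more ethidium bromide displaced from hairpin DNA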
NR3A LBD binder – NR3A (human) ligand-binding domain modulation; Tm shift relative to glycine control, % at 25 µM; NR3A LBD differential scanning fluorimetry, Tm shift; 0% = protein alone, 100% = glycine-bound protein; 340,000 tested, 2.5% active;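 active = melting temperature shift of at least 10% of the positive control shift, at one fixed dose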
NS3 hel confirm – HCV NS3 helicase inhibition, confirmation assay | shares compounds with HCV NS3 hel inh | NS3 helicase DNA unwinding, Cy5 molecular beacon fluorescence | 1,600 tested, 31% active | inhibition, % at 10.9 µM | AID 1943;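 active = inhibition above the mean of all tested compounds plus 3 SD, cutoff set per campaign, cut at about 36% in these data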
DNA FID counter-2 – displaces DNA intercalator in HCV helicase counter-screen; inhibition, % at 7.9 µM; 1,600 tested, 4% active; shares compounds with HCV NS3 hel inh; AID 1945; DNA fluorescent intercalator displacement, fluorescence;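 note: 0% = vehicle and 100% = reference compound; higher means more displacement of ethidium bromide from the DNA hairpin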
* hit, by the source's call; nt = no result given. Most compounds without a hit are left out; they make up all but 3.6% or so of the library. Cut-off read from the data, not from the text of the source, unless noted: active = inhibition above about 37%; inactive = the rest.

SMILES | FGF22 binding | HCV NS3 hel inh | ZTA DNA inh | EBNA-1 inhibitor | DNA FID counter-1 | NR3A LBD binder | NS3 hel confirm | DNA FID counter-2
CCCNC(=O)N(C)C[C@H]1Oc2ncc(C#CC3(O)CCCC3)cc2C(=O)N([C@H](C)CO)C[C@@H]1C | 0 | nt | nt | nt | nt | nt | nt | nt
CC(=C\c1ccccc1)/C=C1/SC(=S)N(CCC(=O)O)C1=O | 0 | 51* | 8 | 4 | -9 | 6 | 65* | -9
CC(=O)Nc1nc(S(=O)(=O)c2ccc(C)cc2)c(Cl)s1 | nt | -5 | -17 | -2 | -3 | 1 | nt | nt
COC(=O)c1c(N2C(=O)Nc3ccccc3N2O)sc2c1CCCC2 | 0 | -7 | 11 | 6 | -27 | -1 | nt | nt
COc1cc(/C=C/C(=O)O)ccc1O | -1 | nt | 3 | 4 | nt | 1 | nt | nt
O=[N+]([O-])c1cc(Br)c(O)c(C=Nc2ccc(N3CCOCC3)cc2)c1 | 43 | 37* | 127* | 57* | 4 | -4 | -20 | 8
COc1ccc(C(=O)O)cc1NC(=S)NC(=O)/C=C/c1ccc(C(C)C)cc1 | 0 | 43* | 12 | -4 | -11 | -2 | 58* | 16
CCOC(=O)c1c(N)sc(=S)c2c1CCC2 | nt | 58* | -7 | -3 | -12 | -3 | 28 | 4
Cc1ccc(/C=C/c2ccc3cccc(O)c3n2)s1 | 0 | 49* | -3 | 4 | -14 | -6 | 11 | -2
COc1ccc(-n2c(SCC(=O)Nc3ccc(C)cc3)nc(O)c(Cc3ccccc3)c2=O)cc1 | 0 | -3 | 27 | 14 | -55 | -7 | nt | nt
COC(=O)CN1C(=O)[C@H]2[C@@H](c3ccc(C)o3)N3C(=O)CN(CCO)C(=O)[C@@]3(Cc3ccccc3)[C@H]2C1=O | 0 | 45* | 22 | -3 | -11 | 4 | -7 | 3
CCCNC(=O)c1oc2ccc3c(c2c1C)C=CC(C)(C)O3 | 0 | -8 | -5 | 10 | -31 | -7 | nt | nt
CCCC(=O)N1CC2(C1)CN(C(=O)C1CCOCC1)[C@H](CO)c1[nH]c3cc(OC)ccc3c12 | -1 | nt | nt | nt | nt | nt | nt | nt
COc1ccc(CNc2cccc3[nH]c(C(F)(F)F)nc23)cc1OC | 0 | 42* | 4 | 3 | -14 | -2 | 3 | -13
O=C(c1ccccc1)N1C[C@H]2[C@@H](c3ccccc31)[C@H](CO)N2S(=O)(=O)c1ccccc1 | 0 | nt | nt | nt | nt | nt | nt | nt
CCCC(=O)Nc1cc2c(cc1C(C)=O)OCCO2 | 0 | 5 | -8 | -10 | -6 | -1 | nt | nt
CCc1c(C)c2cc(Cl)c(O)c(CN(CC)CC)c2oc1=O | 0 | 49* | -9 | 3 | -21 | 0 | -12 | 1
CCOC(=O)N1CCN(Cc2nc3c(c(=O)n(C)c(=O)n3C)n2Cc2ccccc2C)CC1 | nt | 61* | 11 | -1 | -37 | -1 | -15 | -44
Cc1ccccc1COc1ccc(-c2nnn(CC(=O)O)n2)cc1 | 0 | 40* | nt | nt | -35 | 3 | 27 | -15
CCOC(=O)c1sc2nc3c(SCC(=O)O)cc(C(=O)c4cc(F)ccc4O)cn3c(=O)c2c1C | 1 | 36* | 10 | 4 | -10 | -1 | 52* | 65*
CC(NC(=O)c1ccc(NS(C)(=O)=O)cc1)c1ccccc1 (configuration not stated) | nt | -2 | -5 | 0 | 2 | -1 | nt | nt
O=S(=O)(c1ccc(F)cc1)N1CCCCN2[C@H](CO)[C@H](c3ccc(-c4ccccc4)cc3)[C@@H]2C1 | 0 | nt | nt | nt | nt | nt | nt | nt
C[C@@H]1CN([C@H](C)CO)C(=O)c2cccc(NC(=O)CCCCCC(=O)Nc3ccccc3N)c2O[C@H]1CN(C)Cc1ccc(C(F)(F)F)cc1 | 0 | nt | nt | nt | nt | nt | nt | nt
COc1ccc2ccccc2c1/C=N/NC(=O)c1nnn(-c2nonc2N)c1CN(C)C | 0 | -10 | 4 | -26 | -12 | 0 | nt | nt
O=C(NCc1ccco1)c1ccc(Br)c(S(=O)(=O)N2CCCCC2)c1 | nt | 5 | -11 | 4 | -7 | 1 | nt | nt
O=C(COC(=O)c1cc(-c2ccco2)nc2ccccc12)NCc1ccc2c(c1)OCO2 | nt | 41* | 6 | 4 | -23 | -3 | 86* | 54*

Screens from PubChem BioAssay.
